{"source": "paper PMC5260863", "about": "(Journal of medicinal chemistry, 2016)", "key": {"HEK293 lysate": {"test_system": "HEK293 lysate", "assay": "HEK293 lysate inhibition assay", "type": "biochemical, human", "details": "read-out: IC50 HEK293, mean of at least three experiments ± SEM"}, "MV4–11 cells [1]": {"test_system": "MV4–11 cells", "assay": "Western blot analysis of MV4–11 cells", "type": "cell-based, human", "details": "for AcHH3 and AcHH4 at varied doses: 6 hours", "outline": "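Cells were seeded at 500k cells/mL in 6-well plates and pre-incubated 24 h. They were then exposed to test compound at 100 nM for 24 h, or at varied doses for 6 h. Pellets were lysed in RIPA (Tris, NaCl, EDTA, SDS, deoxycholate, Triton X-100), sonicated, spun 15 min at 4°C, then heated in β-mercaptoethanol/LDS at 90°C. Primary antibody ran overnight at 4°C. Bands were normalized to actin, n ≥ 2.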"}, "HeLa cells": {"test_system": "HeLa cells", "assay": "HeLa EC50 analysis", "type": "cell-based, human", "details": "48 hours of treatment"}, "HEK293 cells": {"test_system": "HEK293 cells", "assay": "HEK293 EC50 analysis", "type": "cell-based, human", "details": "48 hours of treatment"}, "MV4–11 cells [2]": {"test_system": "MV4–11 cells", "assay": "MV4–11 EC50 analysis", "type": "cell-based, human"}, "human PBMCs": {"test_system": "human PBMCs", "assay": "Human peripheral blood mononuclear cell analysis", "type": "cell-based"}, "recombinant HDAC1": {"molecular_target": "recombinant HDAC1 (Homo sapiens, UniProt Q13547)", "sequence (Q13547 whole entry)": "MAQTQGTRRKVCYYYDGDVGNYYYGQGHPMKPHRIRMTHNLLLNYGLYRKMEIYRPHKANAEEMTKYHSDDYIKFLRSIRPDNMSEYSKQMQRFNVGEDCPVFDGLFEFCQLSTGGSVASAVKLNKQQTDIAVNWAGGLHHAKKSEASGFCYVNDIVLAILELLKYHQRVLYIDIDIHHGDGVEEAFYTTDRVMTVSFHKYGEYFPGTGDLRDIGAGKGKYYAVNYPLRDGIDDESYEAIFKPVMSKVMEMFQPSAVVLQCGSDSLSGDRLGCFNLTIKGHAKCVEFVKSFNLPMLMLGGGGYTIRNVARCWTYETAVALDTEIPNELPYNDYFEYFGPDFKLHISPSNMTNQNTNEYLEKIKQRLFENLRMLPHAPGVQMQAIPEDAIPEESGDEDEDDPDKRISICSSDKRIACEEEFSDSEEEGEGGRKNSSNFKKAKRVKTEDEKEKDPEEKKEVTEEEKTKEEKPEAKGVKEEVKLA", "assay": "Recombinant HDAC Vmax study", "type": "biochemical"}, "[3]": {"assay": "ESI-LCMS glucuronidation assay", "type": "in vitro ADME, human", "details": "12 hours at 37°C; for glucuronidation in human liver microsomes with UDP Glucuronic acid: alamethicin, ESI-LCMS", "outline": "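Pooled mixed-gender human liver microsomes at 250 µg/mL in 100 mM Tris HCl, pH 7.5. Alamethicin 1 µg/mL and MgCl2 5 mM (final), rocked 15 min at 4°C for pore formation. Test compound (5 mM stock) added with UDPGA (50 mM stock) or water, rocked 12 h at 37°C. Quenched with water/acetonitrile/formic acid 47:50:3, centrifuged 15000g. Supernatant analysed by reversed-phase ESI-LCMS TIC.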"}, "RPMI-8226 cells": {"test_system": "RPMI-8226 cells", "assay": "Cell viability, CellTiter-Blue", "type": "cell-based, human", "details": "even at mM concentrations"}, "recombinant HDAC3": {"molecular_target": "recombinant HDAC3 (Homo sapiens, UniProt O15379)", "sequence (O15379 whole entry)": "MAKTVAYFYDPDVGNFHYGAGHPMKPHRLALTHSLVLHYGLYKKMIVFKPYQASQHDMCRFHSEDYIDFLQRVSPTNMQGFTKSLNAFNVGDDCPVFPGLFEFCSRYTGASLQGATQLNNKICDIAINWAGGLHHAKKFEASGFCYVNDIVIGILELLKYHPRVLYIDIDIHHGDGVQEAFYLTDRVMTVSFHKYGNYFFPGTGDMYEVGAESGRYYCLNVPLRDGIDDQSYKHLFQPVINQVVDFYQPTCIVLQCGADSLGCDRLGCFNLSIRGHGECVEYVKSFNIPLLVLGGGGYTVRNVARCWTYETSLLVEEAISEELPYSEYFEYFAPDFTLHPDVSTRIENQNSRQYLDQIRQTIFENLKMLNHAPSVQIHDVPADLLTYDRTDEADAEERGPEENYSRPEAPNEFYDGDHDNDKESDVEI", "sequence (Q9Y618 395-489 partner limits assumed)": "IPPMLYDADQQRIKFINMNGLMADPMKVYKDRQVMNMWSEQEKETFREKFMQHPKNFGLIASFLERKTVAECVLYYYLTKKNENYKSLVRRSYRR", "assay": "Recombinant HDAC Vmax study", "type": "biochemical"}}, "note": "“And” between values parts separate entries of the source, which are not always exact repeats. Equal entries are not always repeated."}
{"smiles": "CCCCNNC(=O)c1ccc(OC)cc1", "note": "[1a, N’-butyl-4-methoxybenzohydrazide]", "values": [{"measurement": "IC50", "setting": "HEK293 lysate", "value": "727 ± 10.8", "unit": "nM"}]}
{"smiles": "CCCCNNC(=O)c1cc2ccccc2o1", "note": "[1b, N’-butylbenzofuran-2-carbohydrazide]", "values": [{"measurement": "IC50", "setting": "HEK293 lysate", "value": "1690 ± 38", "unit": "nM"}]}
{"smiles": "CCCCNNC(=O)c1ccc(Oc2ccccc2)cc1", "note": "[1c, N’-butyl-4-phenoxybenzohydrazide]", "values": [{"measurement": "IC50", "setting": "HEK293 lysate", "value": "1690 ± 298", "unit": "nM"}]}
{"smiles": "CCCCNNC(=O)c1cccnc1", "note": "[1d, N’-butylnicotinohydrazide]", "values": [{"measurement": "IC50", "setting": "HEK293 lysate", "value": "4680 ± 909", "unit": "nM"}]}
{"smiles": "CCCCNNC(=O)c1cccs1", "note": "[1f, N’-butylthiophene-2-carbohydrazide]", "values": [{"measurement": "IC50", "setting": "HEK293 lysate", "value": "3460 ± 669", "unit": "nM"}]}
{"smiles": "CCCCNNC(=O)c1ccco1", "note": "[1g, N’-butylfuran-2-carbohydrazide]", "values": [{"measurement": "IC50", "setting": "HEK293 lysate", "value": "> 10000", "unit": "nM"}]}
{"smiles": "CCCCNNC(=O)CCc1ccccc1", "note": "[1h, N’-butyl-3-phenylpropanehydrazide]", "values": [{"measurement": "IC50", "setting": "HEK293 lysate", "value": "> 10000", "unit": "nM"}]}
{"smiles": "CCCCNNC(=O)/C=C/c1ccccc1", "note": "[1i, N’-butylcinnamohydrazide]", "values": [{"measurement": "IC50", "setting": "HEK293 lysate", "value": "1440 ± 86.1", "unit": "nM"}]}
{"smiles": "CCCCNNC(=O)c1cccc2ccccc12", "note": "[1j, N’-butyl-1-napthohydrazide]", "values": [{"measurement": "IC50", "setting": "HEK293 lysate", "value": "> 10000", "unit": "nM"}]}
{"smiles": "CCCCNNC(=O)c1ccc(CNC(=O)c2ccccc2)cc1", "note": "[1l, N-(4-(2-butylhydrazine-1-carbonyl)benzyl)benzamide]", "values": [{"measurement": "upregulation of Acetylated Histones H3 and H4 (AcHH3/AcHH4)", "setting": "MV4–11 cells [1]; 100 nM, 24 hours", "value": "higher upregulation of Acetylated Histones H3 and H4 (AcHH3/AcHH4) than vorinostat and entinostat"}, {"measurement": "AcHH3 and AcHH4 at varied doses", "setting": "MV4–11 cells [1]", "value": "dose-dependent increase in AcHH3 and AcHH4"}, {"measurement": "killing of HeLa cells", "setting": "HeLa cells", "value": "Neither 1l, 2d, nor 3b display effective killing of this solid tumor cell line"}, {"measurement": "killing of HEK293 cells", "setting": "HEK293 cells", "value": "Neither 11, 2d, nor 3b display effective killing of this solid tumor cell line"}]}
{"smiles": "C/C=C/CNNC(=O)c1ccc(CNC(=O)c2ccccc2)cc1", "note": "[2a, (E)-N-(4-(2-(but-2-en-1-yl)hydrazine-1-carbonyl)benzyl)benzamide]", "values": [{"measurement": "IC50", "setting": "HEK293 lysate", "value": "> 10000", "unit": "nM"}]}
{"smiles": "CC(C)NNC(=O)c1ccc(CNC(=O)c2ccccc2)cc1", "note": "[2b, N-(4-(2-isopropylhydrazine-1-carbonyl)benzyl)benzamide]", "values": [{"measurement": "IC50", "setting": "HEK293 lysate", "value": "> 10000", "unit": "nM"}]}
{"smiles": "CC/C=N/NC(=O)c1ccc(CNC(=O)c2ccccc2)cc1", "note": "[2c, (E)-N-(4-(2-propylidenehydrazine-1-carbonyl)benzyl)benzamide]", "values": [{"measurement": "upregulation of Acetylated Histones H3 and H4 (AcHH3/AcHH4)", "setting": "MV4–11 cells [1]; 100 nM, 24 hours", "value": "no appreciable ability to increase acetylation of histones H3 and H4"}, {"measurement": "activity against MV4–11 cells", "setting": "MV4–11 cells [2]; doses as high as 250 µM, negative control", "value": "no appreciable activity"}, {"measurement": "IC50", "setting": "HEK293 lysate", "value": "> 10000", "unit": "nM"}]}
{"smiles": "CCCNNC(=O)c1ccc(CNC(=O)c2ccccc2)cc1", "note": "[2d, N-(4-(2-propylhydrazine-1-carbonyl)benzyl)benzamide]", "values": [{"measurement": "upregulation of Acetylated Histones H3 and H4 (AcHH3/AcHH4)", "setting": "MV4–11 cells [1]; 100 nM, 24 hours", "value": "higher upregulation of Acetylated Histones H3 and H4 (AcHH3/AcHH4) than vorinostat and entinostat"}, {"measurement": "AcHH3 and AcHH4 at varied doses", "setting": "MV4–11 cells [1]", "value": "dose-dependent increase in AcHH3 and AcHH4"}, {"measurement": "killing of HeLa cells", "setting": "HeLa cells", "value": "Neither 1l, 2d, nor 3b display effective killing of this solid tumor cell line"}, {"measurement": "toxicity toward PBMCs compared to panobinostat", "setting": "human PBMCs; 24 hours treatment", "value": "superior toxicity (less PBMC killing) than panobinostat"}, {"measurement": "less toxicity toward PBMCs than 3b", "setting": "human PBMCs; vs 3b, until the high micromolar range", "value": "10 fold and ~ 10 fold"}, {"measurement": "killing of HEK293 cells", "setting": "HEK293 cells", "value": "Neither 11, 2d, nor 3b display effective killing of this solid tumor cell line"}, {"measurement": "mode of inhibition, HDAC1 (Lineweaver-Burke plot)", "setting": "recombinant HDAC1", "value": "mixed inhibition"}, {"measurement": "metabolites in human liver microsomes", "setting": "[3]; with and without UDPGA, no NADPH added", "value": "Neither vessel contained any detectable metabolites other than parent compound"}]}
{"smiles": "O=C(NCc1ccc(C(=O)NNCCC(F)(F)F)cc1)c1ccccc1", "note": "[2f, N-(4-(2-(3,3,3-trifluoropropyl)hydrazine-1-carbonyl)benzyl)benzamide]", "values": [{"measurement": "IC50", "setting": "HEK293 lysate", "value": "1230 ± 136", "unit": "nM"}]}
{"smiles": "O=C(NCc1ccc(C(=O)NNCC2CC2)cc1)c1ccccc1", "note": "[2g, N-(4-(2-(cyclopropylmethyl)hydrazine-1-carbonyl)benzyl)benzamide]", "values": [{"measurement": "IC50", "setting": "HEK293 lysate", "value": "1620 ± 196", "unit": "nM"}]}
{"smiles": "CCCCCCCNNC(=O)c1ccc(CNC(=O)c2ccccc2)cc1", "note": "[2h, N-(4-(2-heptylhydrazine-1-carbonyl)benzyl)benzamide]", "values": [{"measurement": "IC50", "setting": "HEK293 lysate", "value": "2160 ± 896", "unit": "nM"}]}
{"smiles": "CCCCCCCCNNC(=O)c1ccc(CNC(=O)c2ccccc2)cc1", "note": "[2i, N-(4-(2-octylhydrazine-1-carbonyl)benzyl)benzamide]", "values": [{"measurement": "IC50", "setting": "HEK293 lysate", "value": "> 10000", "unit": "nM"}]}
{"smiles": "CCCCCCNNC(=O)c1ccc(CNC(=O)c2ccccc2)cc1", "note": "[2j, N-(4-(2-hexylhydrazine-1-carbonyl)benzyl)benzamide]", "values": [{"measurement": "IC50", "setting": "HEK293 lysate", "value": "550 ± 134", "unit": "nM"}]}
{"smiles": "CCCCCCCCCCNNC(=O)c1ccc(CNC(=O)c2ccccc2)cc1", "note": "[2k, N-(4-(2-decylhydrazine-1-carbonyl)benzyl)benzamide]", "values": [{"measurement": "IC50", "setting": "HEK293 lysate", "value": "> 10000", "unit": "nM"}]}
{"smiles": "CCNNC(=O)c1ccc(CNC(=O)c2ccccc2)cc1", "note": "[2l, N-(4-(2-ethylhydrazine-1-carbonyl)benzyl)benzamide]", "values": [{"measurement": "IC50", "setting": "HEK293 lysate", "value": "427 ± 110", "unit": "nM"}]}
{"smiles": "O=C(NCc1ccc(C(=O)NNCC2CCC2)cc1)c1ccccc1", "note": "[2m, N-(4-(2-(cyclobutylmethyl)hydrazine-1-carbonyl)benzyl)benzamide]", "values": [{"measurement": "IC50", "setting": "HEK293 lysate", "value": "1880 ± 212", "unit": "nM"}]}
{"smiles": "CCNNC(=O)c1ccc(CNC(=O)/C=C/c2ccccc2)cc1", "note": "[3a, N-(4-(2-ethylhydrazine-1-carbonyl)benzyl)cinnamide]", "values": [{"measurement": "IC50", "setting": "HEK293 lysate", "value": "171 ± 34.2", "unit": "nM"}]}
{"smiles": "CCCNNC(=O)c1ccc(CNC(=O)/C=C/c2ccccc2)cc1", "note": "[3b, N-(4-(2-propylhydrazine-1-carbonyl)benzyl)cinnamamide]", "values": [{"measurement": "upregulation of Acetylated Histones H3 and H4 (AcHH3/AcHH4)", "setting": "MV4–11 cells [1]; 100 nM, 24 hours", "value": "higher upregulation of Acetylated Histones H3 and H4 (AcHH3/AcHH4) than vorinostat and entinostat"}, {"measurement": "AcHH3 and AcHH4 at varied doses", "setting": "MV4–11 cells [1]", "value": "dose-dependent increase in AcHH3 and AcHH4"}, {"measurement": "decrease in EC50 in MV4–11 cells compared to 2d", "setting": "MV4–11 cells [2]; vs 2d", "value": "~2.5", "unit": "fold"}, {"measurement": "killing of HeLa cells", "setting": "HeLa cells", "value": "Neither 1l, 2d, nor 3b display effective killing of this solid tumor cell line"}, {"measurement": "toxicity toward PBMCs compared to panobinostat", "setting": "human PBMCs; 24 hours treatment", "value": "superior toxicity (less PBMC killing) than panobinostat"}, {"measurement": "killing of HEK293 cells", "setting": "HEK293 cells", "value": "Neither 11, 2d, nor 3b display effective killing of this solid tumor cell line"}, {"measurement": "glucuronidation in human liver microsomes with UDP Glucuronic acid", "setting": "[3]", "value": "not readily glucuronidated"}, {"measurement": "kill curve against RPMI-8226", "setting": "RPMI-8226 cells", "value": "incomplete kill curves"}]}
{"smiles": "CCCCCNNC(=O)c1ccc(CNC(=O)/C=C/c2ccccc2)cc1", "note": "[3d, N-(4-(2-pentylhydrazine-1-carbonyl)benzyl)cinnamide]", "values": [{"measurement": "IC50", "setting": "HEK293 lysate", "value": "691 ± 54.7", "unit": "nM"}]}
{"smiles": "CCCCCCNNC(=O)c1ccc(CNC(=O)/C=C/c2ccccc2)cc1", "note": "[3e, N-(4-(2-hexylhydrazine-1-carbonyl)benzyl)cinnamamide]", "values": [{"measurement": "IC50", "setting": "HEK293 lysate", "value": "1720 ± 139", "unit": "nM"}]}
{"smiles": "Cc1[nH]c2ccccc2c1CCNCc1ccc(/C=C/C(=O)NO)cc1", "note": "[Panobinostat, panobinostat, reference compound]", "values": [{"measurement": "Acetylated Tubulin (AcTub) levels", "setting": "MV4–11 cells [1]; 100 nM, 24 hours, marker of HDAC6 inhibition", "value": "the only inhibitor to raise Acetylated Tubulin (AcTub) levels at this concentration"}, {"measurement": "concentration at which toxicity toward PBMCs is displayed", "setting": "human PBMCs; 24 hours treatment", "value": 10, "unit": "nM"}]}
{"smiles": "O=C(CCCCCCC(=O)Nc1ccccc1)NO", "note": "[vorinostat, reference compound]", "values": [{"measurement": "mode of inhibition, HDAC3 (Lineweaver-Burke plot)", "setting": "recombinant HDAC3", "value": "competitive inhibition"}, {"measurement": "mode of inhibition, HDAC1 (Lineweaver-Burke plot)", "setting": "recombinant HDAC1", "value": "competitive inhibition"}, {"measurement": "glucuronidation in human liver microsomes with UDP Glucuronic acid", "setting": "[3]", "value": "presence of the o-glucuronidated metabolite"}]}
